Screening results from PubChem.
The full list was thinned out, with hits kept by preference.
Beta2AR agonist – beta2AR agonists driving receptor internalization, primary screen, cell-based, FAP fluorogen, flow cytometry; Beta-2 adrenergic receptor (Homo sapiens), P07550; Am2.2-beta2AR cells; response, % (no concentration beside the values); actives 0.43% (n = 340,000);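 active means response above a set limit, near 3 SD of response in nonfluorescent compounds, cut at about 42% in these data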
CHOP inh – inhibitors of CHOP promoter induction, primary screen, cell-based, unfolded protein response, luciferase reporter. AID 2732, 2010. CHO-K1 CHOP-promoter luciferase, tunicamycin-induced, 15-18 h. actives 3.8% (n = 220,000). inhibition, % at 10 µM;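 active means compounds that reduced the stress-induced luciferase reporter signal by more than about 70% of percent inhibition, limit read from the data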;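 further: 0% = tunicamycin plus vehicle and 100% = wells without tunicamycin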
UPR XBP1 act – activators of adaptive XBP1 UPR arm, primary screen, cell-based, CHO-XBP1 luciferase reporter, luminescence, uHTS | IRE1-XBP1 UPR activation; percent of tunicamycin response, DMSO as zero | activation, % at 20 µM | actives 0.33% (n = 330,000);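 active means versus positive control, 20 µM dose yields 30% or more activation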;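 further: 100% = tunicamycin at 10 µg/mL and 0% = DMSO only wells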
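Material: CHO cell line with stable XBP1 luciferase reporter; schedule: 16-18 h cell attachment at 37 °C, then 6 h compound exposure; signal: glow luminescence from Steady-Glo reagent; medium: serum-containing F12 medium, 10% FBS; benchmarks: tunicamycin 10 µg/mL and vehicle-only wells; read-out: percent activation relative to tunicamycin reference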
Dynein transport – inhibitors of GR-EGFP nuclear translocation, primary screen, dynein cargo transport inhibitor project, imaging, high-content, 3617.4 mouse cells. AID 1381, 2008. actives 0.47% (n = 220,000). z-score, hits read low. test concentration mostly 20 µM; stimulated with dexamethasone, 1 µM; stronger effect = lower value;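 active means plate z-score of nuclear minus cytoplasmic receptor signal below a set negative limit, without overly bright fluorescence or cell loss, cut at about -3.5 in these data, passing the limit was not always enough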;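 further: z-score of nuclear minus cytoplasmic ring GR-EGFP intensity difference per well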
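Buffer or medium – tet-free medium with charcoal-stripped serum · Signal – automated 10x imaging of fixed Hoechst-stained cells · Also added – dexamethasone agonist, 1.0 µM final, for 30 min · Incubation – induction 48 h, compound 1 h, agonist 30 min · Read-out – GR-EGFP nuclear translocation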
pCIP destab – p/CIP-EGFP fusion destabilizers, primary screen, fluorescence, F442A cells; Q05BA5; 16 h; decrease of EGFP signal, % at 10 µM; actives 0.01% (n = 290,000);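 active means EGFP signal decrease of at least 30% at 10 µM or well 3 SD below plate mean, unless failing retest; inactive means the rest, including hits failing retest or dose response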
CHOP UPR activ – activators of apoptotic CHOP UPR arm, primary screen, cell-based, CHO-CHOP luciferase reporter, luminescence, uHTS | AID 449763, 2010 | activation, % at 10 µM | actives 0.34% (n = 330,000) | UPR activation; percent of tunicamycin response over DMSO baseline;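 active means at 10 µM dose, activation of 40% or more, normalized to positive control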;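 further: 100% = tunicamycin at 10 µg/mL and 0% = DMSO alone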
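Dosing – one dose, 10 µM in 0.5% DMSO · System – CHO-CHOP cells, stable luciferase reporter of PERK-eIF2a-CHOP signalling · Input – 500 cells/well · Control set – tunicamycin 10 µg/mL final as positive, DMSO-only wells as negative · Timing – 6 h compound treatment, 37 °C · Measure – % activation vs tunicamycin · Technique – luminescence read with Steady-Glo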
The depositor's hits bear a star; . = not tested or not shown.

SMILES	Beta2AR agonist	CHOP inh	UPR XBP1 act	Dynein transport	pCIP destab	CHOP UPR activ
Nc1nc(-c2cccnc2)nn1C(=O)Cc1ccccc1	7	78*	-1	-0.43	-6	0
O=C1Nc2ccccc2C(=O)C1(Cl)Cc1ccccc1 (stereo unspecified)	-8	77*	-5	-1.5	1	3
C=CCSC1=N/C(=C\c2ccc(C)o2)C(=O)S1	2	72*	7	-0.066	-2	-2
CCOC(=O)c1cc2c(ccn2C)n1Cc1ccccc1C	13	70*	-3	-0.77	-6	-1
Cn1c(N)c(C(=O)COC(=O)CCc2ccccc2)c(=O)n(C)c1=O	.	12	-3	-0.76	-4	0
CC(C)(C)NC(=O)Cn1nnc(-c2ccccc2NC(=O)c2ccco2)n1	-15	-1	-1	-0.73	.	-1
C=C(C)CN=C1NN=C(c2cc(C)n(-c3ccc(C)cc3)c2C)CS1	2	74*	-1	-0.41	-9	4
Cc1ccc(NS(=O)(=O)c2ccc3c(c2)C(=O)c2ccccc2C3=O)c(C)c1	-6	80*	.	0.038	4	.
COc1cc(OC)c(OC)cc1CN(C)C(c1ccccc1)c1nnnn1-c1ccccc1C (stereo unspecified)	-1	85*	-5	-0.6	-9	-4
Nc1c(C(=O)NCc2ccccc2)c2nc3ccccc3nc2n1-c1ccc2c(c1)OCO2	8	79*	8	-0.66	-8	4
CCC(C)(C)c1ccc(OCCN2C(=O)NC(C)(C)C2=O)cc1	-1	43	3	-0.68	3	-3
Cc1ccc(C)c(Cn2c(C(=O)OC(C)C)cc3c2ccn3C)c1	9	73*	1	-1.3	-10	1
CCCCCn1c(=O)[nH]c2cc(C(=O)N3CCN(Cc4ccc5c(c4)OCO5)CC3)ccc2c1=O	14	82*	-2	0.016	-21	6
C=CCn1c(C)nnc1SCC(=O)c1c(N)n(C2CC2)c(=O)[nH]c1=O	-5	.	0	.	.	0
CC(=NNC(=O)c1ccncc1)c1cc(Cl)ccc1Cl	-3	.	.	.	.	.
CN1C=CC(=C2C(=O)c3ccccc3C2=O)C=C1	.	17	-6	-0.54	7	0
COC(=O)c1cc(=O)n(CCc2ccccc2)c(=Nc2ccc(F)cc2)s1	4	5	5	-3.3	-3	6
CC1CCN(S(=O)(=O)c2ccc(C(=O)NCc3ccco3)cc2)CC1	-5	18	-2	-0.1	6	-2
O=C(CSc1nc2ccccc2c(=O)n1-c1ccc(Cl)cc1)c1ccco1	-6	74*	3	0.19	-26	-1
S=C1Cc2ccccc2N1	40	107*	.	0.4	-8	.
Cc1cccc(C(=O)OCC(=O)N2CCCCCC2)c1C	1	.	-1	.	.	2
CC(C)n1c(NCCc2ccccc2)nc2c1c(=O)n(C)c(=O)n2C	3	75*	8	-0.98	-4	3
O=C(NCCc1ccc(Cl)cc1)c1ccc2[nH]c(=O)c(=O)[nH]c2c1	4	.	-6	.	5	-1
O=C(O)CC1(CC(=O)NCc2cc(F)cc3c2OCOC3)CCCCC1	4	3	-1	-0.59	-14	4
Cc1cc(/C=C2/SC(=S)N(c3ccc([N+](=O)[O-])cc3)C2=O)c(C)n1-c1cccnc1	9	71*	-2	2.1	-14	8
SMILES	Beta2AR agonist	CHOP inh	UPR XBP1 act	Dynein transport	pCIP destab	CHOP UPR activ
O=C(CNc1cccc(Cl)c1)c1ccc(Cl)cc1	0	75*	0	-0.32	8	8
Cc1cc2cc(CN(Cc3ccc4c(c3)OCO4)Cc3nnnn3C3CCCC3)c(=O)[nH]c2cc1C	-4	16	1	-1.1	2	1
CSc1ccc(/C=N/NC(=O)CNc2cccc3ccccc23)cc1	-6	94*	-1	-0.34	-6	-1
COC(=O)Nc1ccc2c(c1)N(C(=O)CCN(C)C)c1ccccc1CC2	-9	.	-3	.	-10	1
COc1cc(C2c3c(-c4cc(Cl)c(C)cc4O)n[nH]c3C(=O)N2Cc2cccnc2)ccc1O (stereo unspecified)	-13	18	7	-0.66	15	-1
O=c1c(-c2ccc(F)cc2)coc2c3c(ccc12)OCCO3	-13	-3	1	-0.32	10	1
CN(c1ccccc1)c1ccc(/C=C(\CCC(=O)O)c2nc3ccccc3s2)cc1[N+](=O)[O-]	11	100*	-1	1	-6	-2
CCOc1cccc2sc(N(CCN(CC)CC)C(=O)c3cccc([N+](=O)[O-])c3)nc12	12	30	-1	0.35	12	1
O=S(=O)(NCc1ccccc1)NCc1ccccc1	2	73*	1	-0.33	15	0
COc1cccc(C(=O)Nc2ccc(Cl)c(C(F)(F)F)c2)c1	0	71*	3	0.42	-6	2
O=c1[nH]c2ccc(Cl)cc2c(-c2ccccc2)c1N1CCOCC1	1	57	-1	-1.7	6	-1
O=C1CSC(c2ccc([N+](=O)[O-])cc2)N1c1ccccc1F (stereo unspecified)	5	.	-1	.	-6	-1
Cc1ccc2nc(NC(=O)CNS(=O)(=O)c3ccc(Br)s3)sc2c1	2	3	0	-0.37	-1	-1
CCn1cc(C(=O)O)c(=O)c2cc(F)c(N/N=C/c3ccccc3[N+](=O)[O-])cc21	6	78*	10	0.89	3	0
CCn1c(O)c(C=Nc2ccccc2)sc1=S	.	-9	-1	0.38	2	4
COc1ccc(/C=C2\N=C(SC)SC2=O)cc1OC	4	79*	3	-0.61	-18	0
Cc1c(C(=O)N2CCN(C3CCS(=O)(=O)C3)CC2)oc2ccc(Cl)cc12 (stereo unspecified)	-12	.	-1	.	.	2
CC(=O)OC1C(N2CCCCC2)c2c(ccc(/C=C/C(=O)N3CCCCC3)c2O)OC1(C)C (stereo unspecified)	-2	77*	3	2	-10	7
CC1(C)Cc2c(cnn2-c2ccccc2)-c2c1c1ccccc1n2CC(O)CBr (stereo unspecified)	9	95*	-5	-0.15	0	3
CCOc1nc(NC2CCCCC2)nc(NC(C)(C)C)n1	2	28	-2	0.35	-8	3
Cc1cccc(OC(C)C(=O)Nc2ccc3c(c2)OCCO3)c1 (stereo unspecified)	-1	.	.	.	.	.
